Target: T1, His6-Te2FT (Thermosynechococcus vestitus, UniProt Q8DK72)
T1 sequence (Q8DK72 1-293): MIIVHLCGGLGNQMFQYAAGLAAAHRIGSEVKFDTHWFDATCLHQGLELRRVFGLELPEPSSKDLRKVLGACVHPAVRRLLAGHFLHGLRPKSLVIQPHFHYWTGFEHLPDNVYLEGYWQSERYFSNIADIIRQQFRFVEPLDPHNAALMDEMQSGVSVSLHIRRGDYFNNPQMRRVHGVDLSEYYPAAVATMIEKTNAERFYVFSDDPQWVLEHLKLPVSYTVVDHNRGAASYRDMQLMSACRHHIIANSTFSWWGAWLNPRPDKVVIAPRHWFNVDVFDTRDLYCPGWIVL
Experiment: HPLC-based fucosyltransferase kinetics
Type: biochemical
Settings: α1–2-fucosyltransferase activity; acceptor; donor GDP-fucose
In short: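 Enzyme is N-His6-tagged Te2FT from the pET15b vector, expressed in E. coli at 16 °C for 20 h with shaking at 120 rpm. It was purified on a Ni2+ column and quantified by bicinchoninic acid assay. Apparent kinetic parameters (kcat, KM, kcat/KM) were determined for α1–2-fucosyltransferase activity. The acceptor was Galβ1–3GlcNAcβ2AA and the donor was GDP-fucose.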

Km: 790 ± 110 µM
Substance: Galβ1–3GlcNAcβ2AA
